pIC50: −log10 of the molar value. Converted amounts (≈) assume the structure as drawn.

The species named for one data set is Mustela putorius furo. Description: Increased contractile force of ferret papillary muscle. The class given is functional, Muscle tissue. The method in brief: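 Isolated ferret papillary muscle, 30-min preincubation with compound; value is the concentration (μM) giving a 20% increase in contractile force. Mean of at least two determinations, with and without 1 μM propranolol co-administration.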

Data set [1] can be described thus: Solubility was measured in pH 7.4 phosphate buffer. The class given is physicochemical. A digest of the protocol:
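Solubility in pH 7.4 phosphate buffer, quantified by HPLC.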

Data set [2] in a line: Partition coefficient was determined in an octanol/ pH 7.4 phosphate buffer system. The following applies: octanol/water. The class given is physicochemical.
A short description of data set [3]: Half life time was observed by 50% conversion to compound 1 at pH 1.5. The format is ADME. The method in brief: (§1)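 Aliquots taken at set intervals; prodrug, parent and internal standard quantified by reversed-phase HPLC with UV detection (alkyl phenyl column, 50 °C, phosphate/CH3CN gradient). t1/2 of drug consumed; mean of at least two determinations.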
For a further data set, the species on record is Canis familiaris. Briefly: Half life time was observed by 50% conversion to compound 1 in dog plasma. The class given is ADME, Canis lupus familiaris. The following applies: in vitro. A digest of the protocol:
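Prodrug with internal standard diluted 1:100 from stock in 0.05 M NaH2PO4/0.1% H3PO4 into fasted canine plasma, held at 37 °C. Conversion to parent followed by HPLC; half-life of drug consumed.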

The nature of data set [4]: Half life time was observed by 50% conversion to compound 1 at pH 7.4. The format is ADME. The method in brief: as §1
Data set [5] is described as follows: Inhibition of c-AMP phosphodiesterase.

By solubility is commonly meant how much of the substance goes into solution per volume. Read a high solubility as a readily soluble substance. Molecule `CCc1[nH]c(O)nc1C(=O)c1ccc(-n2ccnc2C)cc1` had a C20 in the data set listed under Mustela putorius furo of 0.5 µM. The same molecule came in with a solubility in data set [1] of 44 µM (≈ 13 µg/mL). Also, the Partition coefficient in data set [2] was 7.
As for `CCc1nc(O)n(C(C)=O)c1C(=O)c1ccc(-n2ccnc2C)cc1`, the T1/2 in data set [3] is 21 h; in the data set filed under Canis familiaris, 0.5 h; in data set [4] it was 8 h. The molecule further yielded a C20 in the data set listed under Mustela putorius furo of 0.2 µM. This molecule also yielded a solubility in data set [1] of 40 µM (≈ 13.5 µg/mL). In data set [2], this molecule displayed a Partition coefficient of 26.
Molecule `CCc1nc(O)n(Cc2ccccc2)c1C(=O)c1ccc(-n2ccnc2C)cc1` had a C20 in the data set filed under Mustela putorius furo of 13 µM.
By pIC50 is commonly meant the IC50 on a negative log10 scale, so that one unit is a factor of ten. A low value points to a large IC50. Consider `CCc1nc(O)n(C(=O)c2ccccc2)c1C(=O)c1ccc(-n2ccnc2C)cc1`, for which the T1/2 came to 263 h in data set [3], 0.633 h in the data set filed under Canis familiaris and 25 h in data set [4]. This molecule registered a C20 in the data set filed under Mustela putorius furo of 0.2 µM. In data set [5], the pIC50 was 3.80. The molecule also gave a solubility in data set [1] of 23 µM (≈ 9.21 µg/mL). This molecule came in with a Partition coefficient in data set [2] of 92.
Turning to `CCc1nc(O)n(C(=O)C(C)C)c1C(=O)c1ccc(-n2ccnc2C)cc1`, the figures for the T1/2 (in data set [3]; in the data set filed under Canis familiaris; in data set [4]) were 132 h, 0.783 h and 8 h, respectively. In the data set filed under Mustela putorius furo, this molecule returned a C20 of 0.3 µM. The amount in solution in data set [1] (solubility) came to 10 µM (≈ 3.66 µg/mL). The Partition coefficient in data set [2] is given as more than 200.
For `CCc1nc(O)n(C(=O)Cc2ccccc2)c1C(=O)c1ccc(-n2ccnc2C)cc1`, the T1/2 came to 39 h in data set [3] and 1.5 h in data set [4]. Moreover, the C20 in the data set listed under Mustela putorius furo came out at 0.2 µM. Moreover, the solubility in data set [1] was found to be 25 µM (≈ 10.4 µg/mL).
As for `CCC(=O)n1c(O)nc(CC)c1C(=O)c1ccc(-n2ccnc2C)cc1`, the T1/2 in data set [3] was found to be 17 h; in the data set listed under Canis familiaris, 0.5 h; in data set [4] it was 6 h. Also, in the data set filed under Mustela putorius furo, the C20 is 0.3 µM. In data set [1], the solubility was 30 µM (≈ 10.6 µg/mL). Further, the Partition coefficient in data set [2] is 52.

These data come from ChEMBL document CHEMBL1126324, “Cardiotonic agents. 7. Prodrug derivatives of 4-ethyl-1,3-dihydro- 5-[4-(2-methyl-1H-imidazol-1-yl)benzoyl]-2H-imidazol-2-one” (J Med Chem, 1992).
